What was measured:
[1] = system: HEK293 cell line expressing hNOD2 and NFκB-SEAP reporter; test: Human NOD2 signaling HEKBlue reporter assay; type: cell-based; details: read-out: RIPK2/NOD2 Cell Assay IC50, HEKBlue, 1 ng/mL L18-MDP, mean of two or three determinations ± standard deviation, NI: No inhibition up to 10 μM
Method in brief: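 Cells seeded at 7.5-15x10^3 per well; after 24–48 h switched to HEKBlue detection medium and given an 11-point dose range of test compound together with the stimulant. SEAP read as absorbance at 620 nm after 7–9 h. Media-only background subtracted; % inhibition relative to DMSO/L18-MDP controls; IC50 by non-linear regression.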

[2] = molecular target: Recombinant RIPK2 protein (Homo sapiens, UniProt O43353); test: RIPK2 enzyme assay; type: biochemical; details: for selectivity for RIPK2 versus ALK2: ratio of ALK2 to RIPK2 kinase IC50
Recombinant RIPK2 protein, sequence (O43353 whole entry): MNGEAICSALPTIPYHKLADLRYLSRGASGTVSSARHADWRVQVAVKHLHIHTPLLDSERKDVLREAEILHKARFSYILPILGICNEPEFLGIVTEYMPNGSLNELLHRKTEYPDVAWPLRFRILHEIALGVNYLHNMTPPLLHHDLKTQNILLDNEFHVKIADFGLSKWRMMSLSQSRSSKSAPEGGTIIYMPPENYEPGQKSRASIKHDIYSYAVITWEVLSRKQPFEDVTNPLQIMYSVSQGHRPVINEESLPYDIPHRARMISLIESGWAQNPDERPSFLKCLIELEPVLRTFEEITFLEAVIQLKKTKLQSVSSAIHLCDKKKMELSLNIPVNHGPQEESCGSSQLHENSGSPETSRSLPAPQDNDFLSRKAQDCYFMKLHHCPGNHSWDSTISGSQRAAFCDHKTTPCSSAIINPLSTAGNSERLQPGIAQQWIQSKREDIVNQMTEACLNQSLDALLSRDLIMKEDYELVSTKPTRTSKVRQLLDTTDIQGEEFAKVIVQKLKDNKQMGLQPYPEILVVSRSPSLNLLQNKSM
Method in brief: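 Started with solution of 100 μM ATP + 1 mg/ml RS repeat peptide, 2 h RT; ADP-Glo luminescence. IC50 by non-linear regression. ALK2: human enzyme, casein 1 mg/mL, γ-33ATP 10 μM, 10 nM–100 μM compound, 30 min, 33P-casein.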

[3] = system: RAW264.7 macrophages; details: cited from earlier work
[4] = system: GST-BIR2-cIAP1 and RIPK2; details: cited from earlier work
[5] = system: XIAP-mediated RIPK2 ubiquitination; details: cited from earlier work
[6] = system: U2OS/NOD2 cells; details: cited from earlier work
[7] = system: RAW264.7 macrophages; type: cell-based; details: at 1 μM; data not shown

In the case of COc1cc(-c2cc(-c3ccc(N4CCNCC4)cc3)cnc2C)cc(OC)c1OC [Compound 9a, reference compound], the IC50 [1] is reported as greater than 10 µM.

In the case of CCCS(=O)(=O)Nc1cc(-c2cc(-c3ccccc3S(C)(=O)=O)cnc2N)ccc1OC [Compound 18ab, N-(5-(2-Amino-5-(2-(methylsulfonyl)phenyl)pyridin-3-yl)-2-methoxyphenyl)propane-1-sulfonamide], the IC50 [1] is reported as greater than 10 µM.

CCCS(=O)(=O)Nc1cc(-c2cc(-c3ccc(S(C)(=O)=O)cc3)cnc2N)ccc1OC [Compound 18ad, N-(5-(2-Amino-5-(4-(methylsulfonyl)phenyl)pyridin-3-yl)-2-methoxyphenyl)propane-1-sulfonamide] gave an IC50 [1] greater than 10 µM.

In the case of CCCS(=O)(=O)Nc1cc(-c2cc(-c3ccc(N4CCNCC4)cc3)cnc2N)ccc1OC [Compound 18m, N-(5-(2-Amino-5-(4-(piperazin-1-yl)phenyl)pyridin-3-yl)-2-methoxyphenyl)propane-1-sulfonamide], the IC50 [2] is reported as 0.041 ± 0.019 µM and the “selectivity for RIPK2 versus ALK2” value [2] is reported as 86 fold.

For CCCS(=O)(=O)Nc1cc(-c2cc(-c3ccc(N4CCNCC4)cc3)cnc2N)ccc1O [Compound 18n, N-(5-(2-Amino-5-(4-(piperazin-1-yl)phenyl)pyridin-3-yl)-2-hydroxyphenyl)propane-1-sulfonamide], the IC50 [1] was greater than 5 µM.

For CCCS(=O)(=O)Nc1cc(-c2cc(-c3ccc(N4CCNCC4)cc3)cnc2N)cc(OC)c1OC [Compound 18p, N-(5-(2-Amino-5-(4-(piperazin-1-yl)phenyl)pyridin-3-yl)-2,3-dimethoxyphenyl)propane-1-sulfonamide], the “inhibition of L18-MDP-induced TNFα release” value [3] is listed as “efficient inhibition”, the “interaction between GST-BIR2-cIAP1 and RIPK2” value [4] is listed as “interfered” and the “XIAP-mediated RIPK2 ubiquitination” value [5] is listed as “blocked”. For the same compound, the “inhibition of L18-MDP-induced CXCL8 production” value [6] was “efficient inhibition”.

CCCS(=O)(=O)Nc1cc(-c2cc(-c3ccc(N4CCNCC4)cc3)cnc2N)cc(OCC)c1OC [Compound 18q, N-(5-(2-Amino-5-(4-(piperazin-1-yl)phenyl)pyridin-3-yl)-3-ethoxy-2-methoxyphenyl)propane-1-sulfonamide] showed an IC50 [1] greater than 10 µM.

For CCCS(=O)(=O)Nc1cc(-c2cc(-c3ccc(N4CCNCC4)cc3)cnc2N)cc(F)c1OC [Compound 18t, N-(5-(2-Amino-5-(4-(piperazin-1-yl)phenyl)pyridin-3-yl)-3-fluoro-2-methoxyphenyl)propane-1-sulfonamide], the “inhibition of L18-MDP-induced TNFα release” value [3] is given as “efficient inhibition”, the “block of RIPK1 and RIPK3 dependent necroptosis” value [7] is given as “did not block” and the “selectivity for RIPK2 versus ALK2” value [2] is given as greater than 20 fold. The “interaction between GST-BIR2-cIAP1 and RIPK2” value [4] was “interfered”, the “XIAP-mediated RIPK2 ubiquitination” value [5] was “blocked” and the “inhibition of L18-MDP-induced CXCL8 production” value [6] was “efficient inhibition”.

Reference: PMC7338260 (European journal of medicinal chemistry, 2020)
